TNAP inh no acc: inhibitors of human TNAP without phosphate acceptor | purified TNAP, CDP-star luminescence, 30 min | P05186 | inhibition, % at 20 µM | 200,000 tested, 0.26% active;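 active = tissue-nonspecific alkaline phosphatase inhibition above about 50% at 20 µM in the single-dose screen, limit read from the data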;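 note: 0% = DMSO negative control and 100% = EDTA positive control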
Target sequence (P05186 whole entry, looked up): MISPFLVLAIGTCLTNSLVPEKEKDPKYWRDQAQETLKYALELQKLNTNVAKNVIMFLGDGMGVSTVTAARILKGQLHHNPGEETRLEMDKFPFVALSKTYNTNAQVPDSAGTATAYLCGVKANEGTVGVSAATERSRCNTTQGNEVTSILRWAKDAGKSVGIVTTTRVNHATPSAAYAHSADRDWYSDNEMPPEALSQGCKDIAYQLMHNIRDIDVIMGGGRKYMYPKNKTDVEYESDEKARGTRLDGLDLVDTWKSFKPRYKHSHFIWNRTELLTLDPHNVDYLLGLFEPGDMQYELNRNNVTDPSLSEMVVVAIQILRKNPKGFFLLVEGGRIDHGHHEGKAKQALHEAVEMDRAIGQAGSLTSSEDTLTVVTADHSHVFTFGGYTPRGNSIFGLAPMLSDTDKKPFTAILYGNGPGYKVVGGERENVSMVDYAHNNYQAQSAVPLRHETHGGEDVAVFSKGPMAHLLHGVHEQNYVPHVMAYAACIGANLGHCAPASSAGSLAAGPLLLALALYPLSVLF
SDO1 yeast rescue: sdo1-depleted yeast growth rescue. S. cerevisiae sdo1-depleted JHY4D growth rescue, OD600 30 h; active compounds read high; pdr5 snq2 efflux-pump mutant strain. z-score at 10 µM. 140,000 tested, 0.21% active. AID 817;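 active = z-score above 3 at both the 24 hr and the 30 hr optical density reads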;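 note: z-score against mean and SD of all compound wells on the same plate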
zVAD death inh: blocks zVAD induced death of L929 cells; L929 zVAD necroptosis rescue, ATP luminescence, 24 h; with zVAD 60 µM; viability rescue, % at 10 µM; 220,000 tested, 0.38% active;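 active = activation, scaled between plate controls, above about 75%, limit read from the data; inactive = activation under that limit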;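 note: 0% = zVAD with DMSO and 100% = DMSO alone without zVAD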
TNAP act hiacc: increases human TNAP activity under high phosphate acceptor concentration; P05186; purified TNAP, CDP-star luminescence, 1 M DEA, 30 min; active compounds read high; 0 = EDTA background, 1 = DMSO-only activity; activation factor at 20 µM; 200,000 tested, under 10 active; AID 1136;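 active = activation factor at least 2 at 20 µM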
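system = human TNAP | amount = enzyme diluted 1/800 final | reagent = 100 µM CDP-star substrate | signal = luminescent substrate turnover signal | dosing = one dose, 20 µM | benchmarks = EDTA negative control, DMSO positive control | measure = activation factor | timing = 30 min reaction, room temperature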
TNAP inh hiacc: inhibitors of human TNAP at high phosphate acceptor concentration | P05186 | purified TNAP, CDP-star luminescence, 1 M DEA | inhibition, % at 20 µM | 200,000 tested, 0.03% active | AID 1135;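 active = over 50% inhibition of tissue-nonspecific alkaline phosphatase at 20 µM in the single-dose screen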;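 note: plate controls were DMSO wells for no effect and EDTA-quenched wells as full inhibition for full effect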
TNF death inh: blocks TNF-alpha induced death of Jurkat FADD-/- cells. 220,000 tested, 0.068% active. activation (protection from cell death), % at 10 µM. Jurkat FADD-/- TNF necroptosis rescue, ATP luminescence, 24 h; 0 = TNF only, 100 = no-TNF cells;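 active = activation, meaning protection from cell death, of at least 50% relative to plate controls; inactive = activation below 50%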;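 note: necroptosis triggered by 40 ng/mL TNF-alpha added together with compound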
* = called active by the depositor; . = not tested or not shown. Shown are actives, neighbours in structure and some others; about 0.81% of the full set was active somewhere.

SMILES | TNAP inh no acc | SDO1 yeast rescue | zVAD death inh | TNAP act hiacc | TNAP inh hiacc | TNF death inh
Clc1ccc(C2=NNC(=NCc3ccccc3)SC2)cc1 | 2 | . | 73 | 1 | -1 | 56*
Cc1[nH][nH]c(=O)c1C(c1cc([N+](=O)[O-])ccc1O)c1c(C)[nH][nH]c1=O | 79* | 1.4 | 0 | 0.2 | 77* | 0
CC(C)c1nnc(-c2ccc(Cl)cc2)c(N(C)C)n1 | -4 | 0.22 | 0 | 1 | 0 | 75*
CC(=O)n1nc(-c2cccnc2)nc1NCc1cccs1 | 57* | . | 71 | 1.1 | -6 | 2
CCCCc1n[nH]c2c1C(=O)CC(C)(C)C2 | 87* | 1 | 6 | 1 | -3 | 1
Cc1cccc(/C=N/n2c(-c3ccccn3)n[nH]c2=S)c1 | 54* | 0.98 | 0 | 1 | -2 | 0
COc1ccc(C(C(=O)NC2CCCC2)N(C(=O)c2ccoc2C)c2ccc(C)c(C)c2)cc1 (stereo unspecified) | -25 | -0.03 | -1 | 1 | -4 | 0
Fc1ccc(C2=NNC(=NCc3ccccc3)SC2)cc1F | -4 | . | 57 | 1 | 0 | 51*
COc1cc(/C=N/N=C2/C(=O)Nc3ccccc32)cc(OC)c1O | 49 | -1.1 | 0 | 0.4 | 56* | -17
CCOc1ccccc1NC(=O)Nc1ccc(Br)cn1 | -7 | . | 4 | 1.1 | -8 | -1
CCOc1ccc(/C=N/NC(=O)c2cc(-c3cccn3C)n[nH]2)cc1 | 79* | . | 0 | 0.9 | 7 | -1
NS(=O)(=O)c1cccc(NC(=O)CSc2nc3ccc(Cl)cc3[nH]2)c1 | 67* | . | 10 | 0.9 | 9 | 2
CCOc1ccc(-c2cc(N3C(=O)Nc4ccccc4N3O)n[nH]2)cc1 | 52* | . | -1 | 1.1 | -5 | 0
Fc1ccccc1CSCc1nc2ccccc2[nH]1 | -18 | . | 17 | 1 | -2 | 5
CC[n+]1ccccc1/C=C/c1ccc(N(C)C)cc1 | 8 | . | -1 | 0.7 | 27 | -6
COc1cc(/C=C2\SC(c3ccccc3)=NC2=O)cc(Cl)c1O | 52* | . | -1 | 0.8 | 25 | -8
O=C(CSc1n[nH]c(-c2ccccc2F)n1)NCC(=O)Nc1ccc(F)c(F)c1F | 89* | . | 2 | 1 | 2 | 1
Cc1n[nH]c(C)c1S(=O)(=O)NCCc1ccc(Cl)cc1 | 61* | 1 | 0 | 1 | -3 | 0
CCN(CC)C(=O)c1sc2c(c1C)c(=O)n(-c1ccc(C)c(C)c1)c(=O)n2CC(=O)NCC1CCCO1 (stereo unspecified) | -6 | . | -1 | 1 | -1 | -1
CC(C(=O)O)n1c(-c2ccn[nH]2)n[nH]c1=S (stereo unspecified) | . | . | 0 | . | . | 1
Cc1ccc(CN2CCSc3sccc3C2=O)cc1 | -10 | . | 12 | 1 | -4 | 83*
O=C(Nc1cccc2ccccc12)N1CCN(c2ccccc2)CC1 | -10 | -0.81 | 0 | 1.1 | -7 | 0
CCc1cc(=O)oc2cc(OCC(=O)O)c(Cl)cc12 | -10 | 0.72 | 1 | 1 | -3 | 1
COc1ccc(Nc2nc(OC)nc(N3CCOCC3)n2)cc1 | -7 | . | 13 | 1 | -2 | 1
O=C(CSc1nnnn1-c1ccccc1)N1N=CCC1c1ccccc1 (stereo unspecified) | 0 | 0.84 | 14 | 1 | 0 | 97*
SMILES | TNAP inh no acc | SDO1 yeast rescue | zVAD death inh | TNAP act hiacc | TNAP inh hiacc | TNF death inh
Cc1ccc(C#N)c(SCC(=O)Nc2nccs2)n1 | -10 | . | 14 | 1 | -4 | 2
Cc1ccc(NC(=O)c2c(C(=O)Nc3ccccc3)sc3nc(C)cc(=O)n23)cc1 | 9 | . | 0 | 1 | -1 | 1
CC1(C(=O)OCC(=O)Nc2ccc(C(N)=O)cc2)CC1(Cl)Cl (stereo unspecified) | -4 | . | 7 | 1 | -2 | 1
CCCCC(=O)N(Cc1ccc2c(c1)OCO2)Cc1nc2ccccc2c(=O)[nH]1 | -3 | . | 0 | 1 | -2 | 1
CCOc1ccc(C2CC(=O)n3nc(C45CC6CC(CC(C6)C4)C5)nc3S2)cc1OC (stereo unspecified) | 85* | -0.8 | 0 | 1 | -3 | -1
CCOC(=O)N1CCC(=NNC(=O)c2ccc(O)cc2)CC1 | -20 | 0.45 | 1 | 1 | -2 | -1
S=c1[nH]nc(-c2ccco2)n1/N=C/c1ccc(Cl)cc1 | 54* | -0.77 | 2 | 1 | 1 | 1
COc1ccccc1N1CCN(C(=O)CCc2c[nH]c3ccccc23)CC1 | -3 | . | 1 | 1 | 1 | 0
Cc1cccc(C)c1NC(=S)NCCc1ccc(O)c(O)c1 | 60* | . | 3 | 1 | 1 | -4
CN(C)CCC1c2ccc(Cl)cc2CCc2cccnc21 (stereo unspecified) (tested in a mixture with another compound) | . | . | 0 | . | . | 3
COc1ccc2c(c1)CCc1c(C(=O)Nc3cc(C)n(Cc4ccc(Cl)cc4)n3)noc1-2 | -9 | 0.35 | 4 | 1 | -4 | 1
CN1CCN(CC(O)(c2ccc(Cl)cc2)c2ccc(Cl)cc2)CC1 | -6 | . | 1 | 1 | -2 | 4
O=C(O)c1n[nH]c2c1CCCC2 | 13 | 1.3 | 0 | 1 | -3 | 1
CC1=C(C(=O)N2CCOCC2)C(c2ccccc2F)C2=C(CC(C)(C)CC2=O)N1 (stereo unspecified) | -14 | 1.1 | 0 | 1 | -1 | 0
COC(=O)N=Nc1c(O)[nH]c2ccc(Br)cc12 | . | . | 2 | . | . | -8
COc1ccc(Nc2nc(N)nc(CSc3n[nH]c(-c4ccccc4)n3)n2)cc1 | 81* | -0.37 | 5 | 1 | -4 | 0
c1ccc2c(c1)Nc1nccnc1S2 | 1 | 0.11 | 85* | 1.1 | -6 | 22
CC1=NN(c2ccccc2)C(=O)/C1=C/C=C/c1ccc(N(C)C)cc1 | 50* | . | -2 | 0.5 | 54* | -15
CC(C)Cc1nnc(NC(=O)CCC(=O)Nc2ccc(F)cc2)s1 | 51* | -0.4 | 1 | 1 | -1 | 1
O=C(Nc1cccc2cccnc12)c1ccc(Br)o1 | -20 | -1.9 | 76* | 1 | -4 | -5
COc1ccc(-c2noc(CCC(=O)Nc3cccc(C)c3)n2)cc1 | -5 | 0.05 | 1 | 1 | -1 | 1
CC(C)Sc1nc2ncnc(N)c2[nH]1 | 58* | . | 15 | 1 | -2 | -1
Cc1ccc(NC(=S)N(CCN2CCOCC2)Cc2cc3cc4c(cc3[nH]c2=O)OCO4)cc1 | -6 | . | 0 | 1.1 | -5 | 1
Cc1ccc(-c2cccc(C(=O)NCc3ccccc3)n2)c2ccccc12 | -4 | -0.18 | 0 | 1 | 0 | 2
